Compounds with a hit are over-represented: about 2.3% of the library has one in this group of screens.
TRPC6 act – activators of mouse TRPC6 channel | HEK293-TRPC6 membrane potential dye fluorescence; active compounds read high | AID 2550 | Q61143 | 310,000 compounds, 0.13% hits | B-score at 10 µM;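 active = B-score of the integrated fluorescence ratio above library mean plus 3 SD, and starting fluorescence ratio within library mean plus 5 SD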;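 also: higher score means more depolarization so channel activation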
Target sequence (Q61143 whole entry, looked up): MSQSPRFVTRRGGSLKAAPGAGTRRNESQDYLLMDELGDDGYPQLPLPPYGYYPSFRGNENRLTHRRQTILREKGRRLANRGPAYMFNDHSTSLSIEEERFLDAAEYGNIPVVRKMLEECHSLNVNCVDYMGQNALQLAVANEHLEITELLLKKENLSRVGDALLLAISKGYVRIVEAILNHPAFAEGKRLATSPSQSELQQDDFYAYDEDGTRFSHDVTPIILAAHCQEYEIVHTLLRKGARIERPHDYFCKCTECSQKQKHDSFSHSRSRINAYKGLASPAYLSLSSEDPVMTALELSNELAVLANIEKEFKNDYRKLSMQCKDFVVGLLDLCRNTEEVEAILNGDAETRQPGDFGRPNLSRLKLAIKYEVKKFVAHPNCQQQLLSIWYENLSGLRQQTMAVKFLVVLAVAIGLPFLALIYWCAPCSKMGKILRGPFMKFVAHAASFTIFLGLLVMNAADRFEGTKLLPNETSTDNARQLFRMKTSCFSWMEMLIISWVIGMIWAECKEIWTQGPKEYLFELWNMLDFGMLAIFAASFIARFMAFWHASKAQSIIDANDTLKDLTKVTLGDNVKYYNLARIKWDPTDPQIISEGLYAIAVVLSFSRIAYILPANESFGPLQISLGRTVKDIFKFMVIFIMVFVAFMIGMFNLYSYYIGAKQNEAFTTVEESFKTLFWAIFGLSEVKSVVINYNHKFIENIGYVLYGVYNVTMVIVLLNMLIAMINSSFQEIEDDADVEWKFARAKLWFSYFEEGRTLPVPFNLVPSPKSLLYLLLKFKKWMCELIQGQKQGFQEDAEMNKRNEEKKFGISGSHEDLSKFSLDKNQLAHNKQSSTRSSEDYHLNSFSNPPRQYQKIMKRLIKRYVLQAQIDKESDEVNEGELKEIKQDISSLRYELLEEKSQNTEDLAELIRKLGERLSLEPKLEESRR
TRPC4 block – blocks the mouse TRPC4 cation channel; Q9QUQ5; HEK293 TRPC4beta/mu-opioid, DAMGO-evoked Fluo4 calcium flux; active compounds read low; B-score at 10 µM; 300,000 compounds, 0.39% hits; AID 2247;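 active = B-score over 3 SD under the library average, no early fluorescence shift, positive overall ratio signal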
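test system = HEK293 cells with stable TRPC4beta plus mu-opioid receptor expression | detection = Fluo4 Ca2+ flux fluorescence | read-out = integrated fluorescence ratio relative to baseline, converted to per-well B score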
TRPC4 PAM – allosteric potentiators of mouse TRPC4 channel; HEK293 TRPC4beta/mu-opioid, DAMGO EC20, Fluo-4 Ca2+ flux; active compounds read high; 310,000 compounds, 0.42% hits; B-score at 10 µM; AID 2227;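 active = B-score of calcium response area above 5 SD of library B-scores, with initial fluorescence ratio within 5 SD of library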;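 also: B-score of integrated fluorescence ratio over time as area under calcium response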
TRPC4 agonist – activators of mouse TRPC4 channel; Q9QUQ5; HEK293 TRPC4beta/mu-opioid, Fluo4 calcium fluorescence; active compounds read high; B-score at 10 µM; 310,000 compounds, 0.49% hits; AID 2237;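 active = B-score above 5 SD of library B-scores, and initial fluorescence ratio not above library mean plus 5 SD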;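 also: positive B-score marks a calcium rise read as TRPC4 activation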
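Technique: kinetic Fluo4 calcium fluorescence; Test system: TRPC4beta and mu-opioid receptor HEK293 stable cells; Measure: B-scored integrated calcium fluorescence ratio; Benchmarks: low control buffer alone, high control maximal DAMGO; Schedule: 45 min room-temperature Fluo4 loading, 110 s read.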
TRPC6 inhibitor – mouse TRPC6 channel inhibition; B-score at 10 µM; 310,000 compounds, 1.1% hits; Q61143; HEK293-TRPC6, membrane potential dye, ACh-evoked depolarization; active compounds read low;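 active = B-score under library mean minus 3 SD, initial fluorescence not abnormally high, positive integrated signal ratio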;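 also: B-score derived from integrated fluorescence ratio over the kinetic read; more negative B-score means stronger inhibition of depolarization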
* = called active by the depositor; i = inactive; . = not tested or not shown.

SMILES	TRPC6 act	TRPC4 block	TRPC4 PAM	TRPC4 agonist	TRPC6 inhibitor
Nc1nc2ccccc2n1CCOc1ccc(Cl)cc1	i	-7*	i	i	i
Cc1n[nH]c(C)c1CCCCOc1ccccc1F	i	-6*	i	i	i
COc1cc2[nH]c(=O)n3nc(-c4ccccc4)nc3c2cc1OC	i	i	i	i	i
COc1ccc2[nH]c(=O)c(CN(C(=O)c3ccco3)C3CCCCC3)cc2c1	i	i	10*	i	i
Oc1ccc(-c2cn3ccccc3n2)cc1O	i	i	i	i	i
COc1cc(Nc2c3c(nc4ccccc24)CCC3)cc(OC)c1OC	i	i	i	i	i
C=CCNc1nc(N2CCCC2)nc2ccccc12	i	-7*	i	i	i
C=CCn1c(-c2ccc3ncccc3c2)n[nH]c1=S	i	i	i	i	i
CCOc1ccc(CCNc2nc3ccc(C)cc3n3cnnc23)cc1OCC	i	i	i	i	i
CN(C)CCCN(C(=O)CCc1ccccc1)c1nc2c(F)cccc2s1	i	i	i	i	i
O=C(Nc1ccc2c(c1)OCO2)c1c[nH]c(=O)n(-c2ccc(F)cc2)c1=O	i	i	i	i	i
CSc1ccccc1OCc1cc(C(=O)N(Cc2nccn2C)C(C)C)no1	i	i	i	i	i
COc1ccccc1/C=C/CN1CCCC(CCC(=O)NCc2ccc(F)c(F)c2)C1 (centres undefined)	i	i	i	118*	i
CN1CCCN(C(=O)c2cc(-c3ccc(Cl)c(Cl)c3Cl)nc3ccccc23)CC1	i	i	i	52*	i
Cc1ccc(S(=O)(=O)NC(C(=O)Oc2cc3oc(=O)cc(C)c3cc2Cl)C(C)C)cc1 (centres undefined)	i	i	15*	i	i
CC1(c2nnc(Cc3ccccc3)o2)CC(c2ccccc2Br)=NO1 (centres undefined)	i	i	i	i	i
CCCOc1ccc(NC(=O)CC2C(=O)N(CC)C(=S)N2CCNC(C)=O)cc1 (centres undefined)	i	i	i	i	i
O=C(NCc1cccs1)C1CC(c2ccccc2O)=NO1 (centres undefined)	i	i	i	i	i
Cc1ccc(C(C(=O)NC(C)(C)C)N(Cc2ccco2)C(=O)CCC(=O)Nc2ccccn2)cc1 (centres undefined)	i	i	i	i	i
Cc1ccc(-n2c(SCc3cc(=O)n4ccsc4n3)nnc2-c2cccnc2)c(C)c1	i	-7*	i	i	i
O=C1CCN(CCc2ccccc2)CCN1[C@H](COc1ccccc1)Cc1ccccc1	i	.	i	67*	i
COCCn1c(=N)c(C(=O)NCCc2ccc(OC)cc2)cc2c(=O)n3cccc(C)c3nc21	i	i	i	i	i
Cc1cc(S(=O)(=O)N2CCC(N3CCCCC3)CC2)ccc1-n1cnnn1	i	i	33*	i	i
Cc1nn(-c2ccccc2)c(Cl)c1CN(C(=O)CCl)c1ccc(Cl)cc1	i	-7*	i	i	i
COCc1cc(=O)[nH]c(SCCS(=O)(=O)c2ccc(Cl)cc2Cl)n1	i	i	i	i	i
SMILES	TRPC6 act	TRPC4 block	TRPC4 PAM	TRPC4 agonist	TRPC6 inhibitor
Cc1nnc2n(Cc3ccccc3)c(=O)c3c4c(sc3n12)COC(C(C)C)C4 (centres undefined)	i	i	11*	i	i
CCCN(CCC)CCNC(=O)CCC(=O)Nc1ccc2nc(N3CCOCC3)cc(C)c2c1	i	i	i	97*	i
CC(C)(C)n1nnnc1C(c1ccncc1)N(Cc1ccccc1)Cc1ccco1 (centres undefined)	i	i	10*	i	i
CCCC(C)C(=O)Nc1ncc(S(=O)(=O)c2ccc([N+](=O)[O-])cc2)s1 (centres undefined)	i	i	i	i	i
CN(C)S(=O)(=O)c1cccc(NC(=S)NCCc2ccccn2)c1	i	i	i	i	i
CCC(Sc1nc(-c2ccccc2)c(-c2ccccc2)[nH]1)C(=O)O (centres undefined)	i	i	i	i	i
COc1ccc(C(=O)NNC(=S)NC(=O)c2cccs2)cc1	i	i	i	85*	i
Cc1ccc(NC2=Nc3ccccc3CC2)cc1	i	i	i	54*	i
CC1(c2ccc(OC(F)F)cc2)NC(=O)N(CC(=O)Nc2ccc3c(c2)OCO3)C1=O (centres undefined)	i	i	12*	89*	i
C/C(=N\Nc1nc(-c2ccccn2)nc2ccccc12)c1ccc(F)cc1	i	i	i	i	i
Oc1c(Br)cc(Br)cc1C=Nc1ccc2[nH]ncc2c1	i	-7*	i	i	i
Cc1cccc(N(C(=O)CCC(=O)Nc2cc(C)on2)C(C(=O)NC2CCCC2)c2ccccc2)c1 (centres undefined)	i	i	i	i	i
Cc1ccc(Cn2c(C3CCCN3c3nc(-c4ccc(F)cc4)cs3)nc3cc(Cl)c(Cl)cc32)cc1 (centres undefined)	i	i	i	i	i
Cc1cccn2c(=O)c3cc(C(=O)NCC4CCCO4)c(=N)n(CC4CCCO4)c3nc12 (centres undefined)	i	i	i	i	i
CN1/C(=C\C(=O)C[n+]2ccc3ccccc3c2)C(C)(C)c2ccccc21	i	-6*	i	i	i
CN(CCCNC(=O)CCCOc1cc(=O)n(C)c2ccccc12)Cc1ccccc1	i	i	19*	i	i
COc1ccc(NC(=O)c2c(NC(=O)CNCc3ccco3)sc3c2CCC3)cc1	i	i	i	i	i
O=C(/C=C/c1ccc(F)cc1)NNC(=O)CCN1CCN(Cc2ccccc2)CC1	i	i	i	50*	i
Cc1c(C)n(CCN(C)C)c2ncnc(NCc3ccccc3)c12	i	i	i	i	i
CCCn1c2ccc(F)cc2c2nnc(NN)nc21	i	i	11*	i	i
CCC1(c2ccc(F)cc2)NC(=O)N(CC(=O)c2cc(C)n(C3CC3)c2C)C1=O (centres undefined)	i	i	16*	54*	i
Cc1ccc(NC(=O)CN(C)C(=O)CNC(=O)c2sc3ccccc3c2Cl)cc1	i	i	149*	i	i
Cc1cc(C)nc(/N=C(\N)Nc2ccccc2-c2ccccc2)n1	i	-6*	i	i	i
CCOC(=O)N1CCC(N(CCOC)C(=O)Nc2ccc(CC)cc2)CC1	i	i	i	i	i
Cc1coc(C)c1C(=O)Nc1ccc2ccccc2c1	i	i	i	i	i
O=C(N/N=C\c1ccccn1)C1COc2cc3ccccc3cc2O1 (centres undefined)	i	i	i	53*	i
